Only some compounds are listed: those with a hit (about 4.1% of all), similar ones and a draw of the others.
KCNQ1 inh: inhibitors of human KCNQ1 potassium channel. P51787. actives 1.3% (n = 310,000). B-score at 10 µM. CHO-K1 KCNQ1, FluxOR thallium flux fluorescence; stronger effect = higher value;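 active = compounds whose thallium flux B-score, printed positive for inhibition, exceeds three library SD while starting fluorescence stays within three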;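 also: channel opened by potassium depolarization with thallium stimulus after 20 min compound exposure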
KCNK9 block: inhibitors of human KCNK9 two-pore domain potassium channel | Q9NPC2 | HEK293 KCNK9, FluxOR thallium flux fluorescence; stronger effect = lower value | B-score at 10 µM | actives 1.2% (n = 310,000) | AID 488922;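 active = ratio B-score over 3 SD below the library mean, with starting fluorescence within 5 SD of its mean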;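 also: negative B-score means less thallium flux so channel inhibition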
hERG protect: compounds protecting human hERG from proarrhythmic drug block; Q12809; CHO-hERG, FluxOR thallium flux, dofetilide IC70 present; activation (rescue from dofetilide block), less the hit threshold, % at 10 µM; actives 0.51% (n = 310,000); AID 1511;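 active = activation above the mean of controls blocked by dofetilide plus 5 SD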;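 also: thallium influx through hERG after potassium depolarization seen as dye fluorescence rise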
KCNK3 block: human KCNK3 channel inhibition, primary screen; O14649; CHO-KCNK3 thallium flux, FluxOR fluorescence; stronger effect = lower value; B-score at 10 µM; actives 0.84% (n = 340,000);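 active = B-score under library mean minus 4 SD, starting fluorescence ratio at most library mean plus 5 SD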;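 also: more negative B-score means stronger inhibition of thallium flux through KCNK3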
Target sequence (O14649 whole entry, looked up): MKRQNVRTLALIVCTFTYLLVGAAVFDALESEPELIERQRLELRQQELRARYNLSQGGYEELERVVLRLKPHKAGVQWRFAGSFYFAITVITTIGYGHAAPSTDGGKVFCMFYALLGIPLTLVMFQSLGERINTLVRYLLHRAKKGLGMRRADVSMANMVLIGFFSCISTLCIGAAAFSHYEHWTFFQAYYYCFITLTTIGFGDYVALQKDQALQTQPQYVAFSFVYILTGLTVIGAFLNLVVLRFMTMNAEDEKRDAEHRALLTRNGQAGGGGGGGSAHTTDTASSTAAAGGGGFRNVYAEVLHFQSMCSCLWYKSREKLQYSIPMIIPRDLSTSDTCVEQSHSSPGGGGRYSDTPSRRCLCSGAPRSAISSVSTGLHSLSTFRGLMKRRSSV
Cl transport mod: KCC2 (human) Cl- transport modulation | Q9H2X9 | KCC2 cells, thallium flux FluoZin-2 fluorescence | B-score of Tl+ flux slope (higher = more flux/activation; lower = inhibition) at 10 µM | actives 2.2% (n = 190,000) | AID 1456;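 active = thallium flux slope and its plate-corrected score both differing from the plate sample mean at a set confidence after two filtering rounds, in either direction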;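 also: slope of fluorescence scaled to starting intensity during 10 to 20 s after thallium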
KCNQ1 pot: potentiates or activates the human KCNQ1 potassium channel; actives 0.35% (n = 310,000); CHO-K1 KCNQ1, thallium flux FluxOR fluorescence; stronger effect = higher value; P51787; B-score at 10 µM;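 active = fluorescence ratio B-score, a plate-corrected score, at least three library SD, with initial intensity B-score within 5 SD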
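System: Stable KCNQ1 CHO-K1 line | Incubation: 90 min dye loading and 20 min compound exposure, both at room temperature | Measure: Ratio B score | Medium: Assay buffer for compound exposure, DMSO matched across wells | Compound dosing: Single-concentration screen | Probe or stimulus: K+/Tl+ depolarizing stimulus | Measured by: Kinetic FluxOR fluorescence, 10 s baseline plus 110 s post-stimulus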
Starred values were filed as active, the others as inactive; i = inactive; x = no result shown.

SMILES	KCNQ1 inh	KCNK9 block	hERG protect	KCNK3 block	Cl transport mod	KCNQ1 pot
COc1ccc(-c2csc(C(C#N)=C(O)CSc3nccn3C)n2)cc1OC	x	x	x	i	x	x
CCC1CN(C(=O)N2CCC(C(=O)Nc3ccccc3F)CC2)c2ccccc2O1 (stereo not given)	i	i	-21	i	x	i
O=C(Nc1ccccc1)NC1CC2CCC(C1)N2Cc1nnnn1Cc1ccc2c(c1)OCO2 (stereo not given)	i	i	-13	i	-1.2	i
CCOc1cc(C2Nc3ccccc3C(=O)N2c2ccccc2OC)ccc1O (stereo not given)	i	i	19*	i	-0.21	i
COC(=O)C1=C(C)NC2=C(C(=O)CCC2)C1c1ccsc1 (stereo not given)	i	i	0	x	-5.4	i
CCCc1nc2ccc(NC(=O)c3cccs3)cc2c(=O)n1Cc1ccc(Cl)cc1	i	-6.8*	-9	i	-0.067	i
CCCN1Cc2cc(OC)ccc2-c2ccccc2S1(=O)=O	x	x	x	i	x	x
C=C1CCN(c2ccc(C(=O)NCc3ccc(C)cc3)cc2[N+](=O)[O-])CC1	i	i	-10	i	x	14*
CC(C)NC1=C(Cl)C(=O)c2ccccc2C1=O	i	i	4.9*	i	2.5	i
CN(CC(=O)Nc1ccccc1Cl)C(=O)c1ccc(N2C(=O)CCC2=O)cc1	x	x	x	i	x	x
Nc1nc(-c2c(Cl)cccc2Cl)no1	i	i	5.7*	i	x	i
O=C(Nc1nc(=O)c2ccccc2s1)c1ccc(F)cc1	i	i	-3	i	47*	23*
COC(=O)c1ccc(C(=O)NC(=S)Nc2nc3c(s2)CCCC3)cc1	i	i	2	i	25*	23*
Cc1ccc(C)c(N2CCN(C(=O)CCc3nc(-c4ccccc4C)no3)CC2)c1	x	x	x	-9.2*	x	x
O=C(Nc1cccc(S(=O)(=O)N2CCCCCC2)c1)C1CC(=O)N(c2ccc3c(c2)OCCO3)C1 (stereo not given)	i	i	-10	i	x	i
CCCN(CC(=O)Nc1ccc(C(N)=O)cc1)CC(=O)Nc1ccc(F)c(F)c1F	i	i	1	i	x	i
COC(=O)C1CN(S(=O)(=O)c2ccccc2)CCN1S(=O)(=O)c1ccccc1 (stereo not given)	i	-7.3*	-12	i	x	i
O=C1NC(=O)/C(=C\c2ccc(Oc3cnccn3)cc2)S1	i	i	-8	i	-0.6	i
CC(=O)C1=C(C)NC(SCC(=O)c2ccc(Cl)cc2)=C(C#N)C1c1ccco1 (stereo not given)	i	-15*	-5	i	x	i
NC(=NCCc1ccccc1)c1cccc([N+](=O)[O-])c1	7*	i	-7	i	x	i
O=C(NCCC(c1ccccc1)c1ccccc1)c1cccs1	i	-7*	-4	i	-1.4	i
CN1C(=S)SC(C)(C)C1N(O)C(=O)Nc1ccc(Cl)cc1 (stereo not given)	i	i	-7	i	0.59	i
Cc1ccc(S(=O)(=O)N2CCN(C(=O)c3c(-c4ccccc4)noc3C)CC2)c(C)c1	i	i	-2	i	x	i
CCCN(CC(=O)Nc1ccccc1OC)C(=O)c1ccccn1	x	x	x	i	x	x
COC(=O)Cc1c[nH]c2cccc(OCC(O)CN(Cc3ccc([N+](=O)[O-])cc3)C(C)(C)C)c12 (stereo not given)	i	-7.8*	-11	i	-0.97	i
SMILES	KCNQ1 inh	KCNK9 block	hERG protect	KCNK3 block	Cl transport mod	KCNQ1 pot
Cc1cc(N/N=C/c2c(O)ccc3ccccc23)nc(-c2ccccc2O)n1	10*	i	-13	i	-0.2	i
CC(C)NC(=S)N/N=C1\CCCCc2ccccc21	i	i	0	i	2.7	i
CC12CCC(C(=O)C1)C1(C)CCCC(=O)C21 (stereo not given)	x	x	x	i	x	x
COc1ccc(C2=Nc3ccc(C)cc3C(c3ccccc3)N2CC(=O)NN)cc1 (stereo not given)	i	i	-11	i	0.37	i
Cc1nn(-c2cccc(Cl)c2)c(Cl)c1/C=N/NC(=O)c1cccnc1	i	-7.4*	-9	i	-1.9	i
CC1(C)Cc2c(C#N)c(NC3CCCCC3)nc(-c3ccco3)c2CO1	6*	i	-22	i	0.9	i
O=C(c1cccc(S(=O)(=O)N2CCc3ccccc32)c1)N1CCN(c2ccccc2)CC1	x	x	x	-8.9*	x	x
COC(=O)C1=C(C)NC(=O)/C1=C\c1cc(C)n(-c2ccc(F)cc2)c1C	i	i	-6	i	-0.59	i
Cc1csc(NC(=O)CSc2nnc(-c3ccco3)n2C)n1	i	i	-2	i	-1.4	i
CCOC(=O)c1c(NC(=O)CSc2nnc(-c3ccc(C)cc3)o2)sc(C(C)=O)c1C	x	x	x	-10*	-0.78	x
Cc1ccccc1-c1nnc(SCC(=O)Nc2cccnc2Cl)o1	x	x	x	i	x	x
CC1CCC(NC(=O)c2cc(S(=O)(=O)N3CCCCC3)ccc2N2CCOCC2)CC1 (stereo not given)	x	x	x	i	x	x
CC(C)(C)S(=O)(=O)N1C[C@H]2C(=CC[C@@H]3C(=O)N(c4ccccc4)C(=O)[C@@H]32)[C@H]1CCO	x	x	x	i	x	x
Nc1ncnc2c1ncn2[C@@H]1O[C@H](CNC(=O)[C@H](N)Cc2cscn2)[C@@H](O)[C@H]1O	x	x	x	i	x	x
Cc1ccc(S(=O)(=O)N(C)C)cc1-n1c(SCC(=O)Nc2ccc(F)cc2Cl)nc2ccccc2c1=O	i	-8*	-7	i	-0.52	i
COc1ccc(OCC(=O)Nc2cc(OC)ccc2N2CCCCC2)cc1	i	-7.9*	-4	i	x	i
O=C(NCc1nc2ccccc2[nH]1)C1=C[C@H](C2CCCCC2)C[C@H](OCc2ccc(CO)cc2)O1	i	i	-7	i	-0.18	i
Nc1c(C(=O)O)sc2nc(-c3ccccc3)cc(-c3ccccc3)c12	i	i	-19	i	0.42	i
Cc1ccc(C(=O)NNC(=O)CSc2nnc(C(C)C)n2C)cc1	i	i	0	i	x	i
Cc1ccc(C)c(N2CCN(C(=O)CCc3nc(-c4ccccc4)no3)CC2)c1	x	x	x	i	x	x
COc1ccc(C(=O)NNC(=O)C(=O)Nc2cccc3ccccc23)cc1	i	i	31*	i	x	34*
C=CCN1C(=O)CSc2ccc(C(=O)NCc3ccco3)cc21	i	i	-19	i	x	i
Clc1cccc(Cl)c1-c1noc(CN2CCOCC2)n1	i	i	-5	i	1.3	i
Cc1cccc(S(=O)(=O)Nc2cccc3c2C(=O)c2ccccc2-3)c1	i	i	-10	i	x	9*
